Measured values: PMC11734723 (Science Advances, 2025)
pIC50: −log10 of the molar value. Where two headings read alike, the source gives them in different places.

What was measured:
Human PBMCs = experiment: Basal Ca2+ and Ca2+ oscillations in human PBMC-derived osteoclasts; format: cell-based; details: ELP-004 100 nM; for effect on basal Ca2+ levels: 14 days
In short: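 Human PBMCs cultured in αMEM with 10% FBS and human mCSF (50 ng/ml). At 24 h, RANKL (1 or 100 ng/ml) was added; 2–3 days later, human TNFα (2 ng/ml) and test compound (100 nM) were added where indicated. On day 14, coverslip cells were Fura2-loaded (2 µM, 30 min, RT) in buffer with 1 mM Ca²⁺ (pH 7.2) and de-esterified 30 min. Basal 340/380 ratio was recorded 3–5 min in 30–50 cells and plotted against variance.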

STIM1/Orai1 = STIM1/Orai1 (Homo sapiens, UniProt Q13586); experiment: Store-operated Ca2+ entry; format: cell-based; details: Tg 2 μM, 1 mM Ca2+, ELP-004 0 to 1 mM
In short: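 STIM1–YFP was electroporated into HEK293 cells, which were selected with puromycin (5 µg/ml) and cloned for highest YFP. Orai1–CFP was then added, followed by G418 selection and cloning for highest YFP/CFP and screening for SOCE. Fura2-loaded cells (2 µM, 30 min, RT) were held 10 min in Ca²⁺-free pH 7.2 buffer with thapsigargin (2 µM) and test compound. After baseline, 1 mM Ca²⁺ was added; the read-out was the 340/380 ratio.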

[1] = preclinical testing in mice; cited from earlier work
murine BMSMCs [2] = experiment: Pit assay on osteo-assay surface plates, murine BMSMC-derived osteoclasts; format: cell-based, mouse; details: ELP-004 100 nM
In short: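 Murine BMSMC osteoclasts were grown on synthetic bone-mimetic surface plates with ±test compound (100 nM), fed every 3–5 days, and assayed on days 7, 14 and 21. Cells were removed with 10% bleach (5 min). Matrix was stained with 1% silver nitrate under UV for 20–45 min, treated with 2.5% sodium thiosulphate and dehydrated in ethanol. Average size of 10–30 pits was measured.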

SKG mice = experiment: SKG mouse model of RA; format: in vivo; details: for bone surface density (BS/TV): femur trabecular bone
In short: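 Male and female SKG mice received zymosan A (2 mg, single i.p., saline) at 8 weeks of age. From day 3, they were gavaged daily for 8 weeks with test compound in a PLGA lipid nanoemulsion (180 mg/kg) or vehicle. Paws were scored blind weekly to day 56. Micro-CT covered calcaneal pore volume and connectivity density, femoral trabecular bone (1.75 mm) and L5 (2.15 mm), with BMD calibrated against hydroxyapatite phantoms. Analysis used one-tailed unpaired t or Mann-Whitney tests.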

murine BMSMCs [3] = format: cell-based, mouse; details: ELP-004 100 nM
TRPC7 = target: T1, TRPC7 (Homo sapiens, UniProt Q9HCX4); experiment: Carbachol-induced Sr2+ entry in TRPC7-overexpressing HEK293 cells; format: cell-based; details: read-out: IC50 of Cch-induced Sr2+ entry; Cch 100 nM, Sr2+ 3 mM
T1 sequence (Q9HCX4 1-862): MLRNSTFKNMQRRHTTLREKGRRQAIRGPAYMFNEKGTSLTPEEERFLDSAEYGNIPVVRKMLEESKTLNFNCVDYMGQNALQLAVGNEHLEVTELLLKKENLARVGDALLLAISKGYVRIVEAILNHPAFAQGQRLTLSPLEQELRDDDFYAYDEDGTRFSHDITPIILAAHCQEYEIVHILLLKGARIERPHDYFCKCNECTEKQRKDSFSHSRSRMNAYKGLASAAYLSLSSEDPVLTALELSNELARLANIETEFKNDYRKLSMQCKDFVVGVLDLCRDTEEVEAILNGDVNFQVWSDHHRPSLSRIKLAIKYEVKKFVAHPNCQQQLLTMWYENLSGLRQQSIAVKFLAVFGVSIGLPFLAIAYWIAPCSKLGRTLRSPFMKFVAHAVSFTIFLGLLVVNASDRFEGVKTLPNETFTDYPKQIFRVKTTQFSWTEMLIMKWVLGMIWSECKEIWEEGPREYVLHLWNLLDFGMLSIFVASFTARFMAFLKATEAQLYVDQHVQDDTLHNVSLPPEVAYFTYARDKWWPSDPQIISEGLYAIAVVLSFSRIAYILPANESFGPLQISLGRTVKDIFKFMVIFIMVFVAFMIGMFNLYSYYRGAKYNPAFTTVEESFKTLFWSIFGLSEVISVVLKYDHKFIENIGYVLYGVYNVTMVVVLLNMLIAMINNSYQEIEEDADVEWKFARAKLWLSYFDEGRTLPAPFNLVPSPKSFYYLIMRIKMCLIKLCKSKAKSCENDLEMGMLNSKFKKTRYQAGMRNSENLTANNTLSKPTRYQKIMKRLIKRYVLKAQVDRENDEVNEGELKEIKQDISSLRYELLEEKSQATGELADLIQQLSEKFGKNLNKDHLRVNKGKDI
In short: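 HEK293 cells were electroporated with GFP-tagged TRPC4, TRPC5 or TRPC7, plated after 24 h and cultured 48 h under selection; only high-GFP cells were analysed. Coverslip cells were loaded with Fura2 (2 µM) and treated with carbachol (100 nM) plus test compound (0 to 100 µM). Entry was measured after adding Sr²⁺ (3 mM), read as the 340/380 ratio; n = 3 to 5.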

STIM1/Orai1, sequence (Q13586 23-685, species assumed): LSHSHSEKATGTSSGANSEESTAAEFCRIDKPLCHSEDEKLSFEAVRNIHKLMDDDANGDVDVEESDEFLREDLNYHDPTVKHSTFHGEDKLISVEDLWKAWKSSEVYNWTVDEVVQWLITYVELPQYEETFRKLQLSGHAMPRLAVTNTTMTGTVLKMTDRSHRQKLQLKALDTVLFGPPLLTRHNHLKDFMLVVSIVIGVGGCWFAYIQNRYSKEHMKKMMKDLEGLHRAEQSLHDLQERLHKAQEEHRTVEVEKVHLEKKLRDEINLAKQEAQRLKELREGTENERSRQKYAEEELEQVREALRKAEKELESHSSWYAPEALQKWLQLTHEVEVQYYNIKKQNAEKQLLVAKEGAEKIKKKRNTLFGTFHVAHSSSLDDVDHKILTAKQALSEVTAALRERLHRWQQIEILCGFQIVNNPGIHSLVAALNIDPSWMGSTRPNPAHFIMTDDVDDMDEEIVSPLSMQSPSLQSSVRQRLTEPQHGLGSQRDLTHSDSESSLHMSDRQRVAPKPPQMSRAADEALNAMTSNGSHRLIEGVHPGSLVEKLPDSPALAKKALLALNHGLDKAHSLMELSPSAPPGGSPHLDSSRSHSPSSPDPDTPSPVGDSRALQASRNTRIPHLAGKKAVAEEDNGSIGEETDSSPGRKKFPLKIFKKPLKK

CCC(=O)N(C)c1ccc(Cl)c(Cl)c1 [ELP-004]
effect on basal Ca2+ levels (Human PBMCs; RANKL (100 ng/ml)): significantly lowered | effect on Ca2+ oscillations (Human PBMCs; RANKL alone): no effect | effect on basal Ca2+ levels (Human PBMCs; TNFα (2 ng/ml)/RANKL (1 ng/ml)): significantly lowered | effect on Ca2+ oscillation generation (Human PBMCs; TNFα/RANKL): significantly lowered | effect on STIM1/Orai1-mediated Ca2+ entry (STIM1/Orai1): largely unaffected | genotoxic or off-target toxicities [1]: without inducing genotoxic or extensive off-target toxicities | effect on matrix degradation (murine BMSMCs [2]; LTB4/RANKL): potent inhibition | effect on pit formation (matrix degradation) (murine BMSMCs [2]; RANKL (100 ng/ml)): significant ELP-004–induced inhibition observed on day 21 | effect on matrix degradation (murine BMSMCs [2]; TNFα/RANKL): completely abolished | arthritic indices versus vehicle controls (SKG mice; both male and female, ELP-004–LNE 180 mg/kg daily oral): reduced arthritic indices beginning at week 5 | bone surface density in the L5 vertebrae versus vehicle (SKG mice; both sexes): increased | trabecular number in the L5 vertebrae versus vehicle (SKG mice; both sexes): increased | porosity in the tarsus or calcaneus (μCT) (SKG mice; either sex, ELP-004–LNE 180 mg/kg daily oral 8 weeks): did not significantly change | joint inflammation in paws (histology) (SKG mice; either sex, ELP-004–LNE 180 mg/kg daily oral, without statistical significance): only showed a trend | BMD in the femurs versus vehicle (SKG mice; female mice): increased | bone volume/tissue volume (BV/TV) in the femurs versus vehicle (SKG mice; female mice): increased | trabecular number in the femurs versus vehicle (SKG mice; female mice): increased | mean BMD of femurs (SKG mice; female mice, ELP-004-treated): 0.1436 g/mL | connectivity density of pores in the calcaneus (SKG mice; females, P < 0.05): attenuated the increase | rescue of connectivity density of pores in the tarsus (SKG mice; females, P = 0.056): strong tendency | bone surface density (BS/TV) (SKG mice; females, P < 0.05): 6.78 ± 2.20 mm^−1 | connectivity density of pores in the tarsus (SKG mice; males, P < 0.05): attenuated the increase | bone surface density (BS/TV) (SKG mice; males, ELP-004–LNE 180 mg/kg daily oral 8 weeks): 9.60 ± 2.16 mm^−1 | cumulative erosion scores for metatarsals 2, 3, 4 and 5 (SKG mice; maximum score 12): reduced erosions in female (P < 0.05), but not male | effect on TRAP intensity (murine BMSMCs [3]; LTB4/RANKL): completely prevented the increase | effect on number of TRAP-positive cells (murine BMSMCs [3]; LTB4/RANKL): no effect | effect on multinucleation (murine BMSMCs [3]; LTB4/RANKL, days 7 and 14): significant ELP-004–induced decreases | effect on TRAP intensity (murine BMSMCs [3]; RANKL (100 ng/ml)): no impact | effect on number of TRAP-positive cells (murine BMSMCs [3]; RANKL (100 ng/ml)): no impact | effect on number of TRAP-positive cells (murine BMSMCs [3]; TNFα (2 ng/ml)/RANKL (1 ng/ml)): no significant effect | effect on TRAP intensity increases (murine BMSMCs [3]; TNFα/RANKL): severely attenuated | effect on number of multinuclear cells (murine BMSMCs [3]; TNFα/RANKL, P < 0.0005): significantly attenuated | effect on TRAP-positive cells (murine BMSMCs [3]; mCSF (50 ng/ml) only): no effect | effect on TRAP-positive cells (murine BMSMCs [3]; mCSF + RANKL (1 ng/ml)): no effect | pIC50 (TRPC7): 7.64
